For 13 compounds, IC50 results are on record in PubChem BioAssay AID651708 (Sanford-Burnham Center for Chemical Genomics, 2012).

Usually IC50 stands for the concentration that inhibits the measured activity by half.

Where “and” joins values, the source holds several entries; their conditions need not be identical. Equal values may be shown once. Calls of active or inactive are those of the source.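 The calls were made as follows: active = compound with IC50 above 30 µM at both the APJ and CCR6 off-target receptors, and at most 10 µM at CXCR6; inactive = the rest.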

Common to all, as to assay: GPCR panel antagonist activity incl. apelin receptor – cell-based, CHO-K1 PathHunter beta-arrestin, luminescence, set 3, selectivity assay for CXCR6 antagonist project, profiling panel (AID 651708)
In test [1] the target is Apelin receptor (Homo sapiens) (UniProt P35414). As to conditions: antagonist mode, APJ. The procedure, abridged: (§1)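 System: CHO-K1 PathHunter β-arrestin cell lines for APJ, CCR6 or CXCR6. Reagent: APJ 10 nM Apelin-13, CCR6 14 nM CCL20, CXCR6 CXCL16. Detection: β-arrestin recruitment luminescence.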
Apelin receptor (Homo sapiens), sequence (P35414 whole entry, looked up): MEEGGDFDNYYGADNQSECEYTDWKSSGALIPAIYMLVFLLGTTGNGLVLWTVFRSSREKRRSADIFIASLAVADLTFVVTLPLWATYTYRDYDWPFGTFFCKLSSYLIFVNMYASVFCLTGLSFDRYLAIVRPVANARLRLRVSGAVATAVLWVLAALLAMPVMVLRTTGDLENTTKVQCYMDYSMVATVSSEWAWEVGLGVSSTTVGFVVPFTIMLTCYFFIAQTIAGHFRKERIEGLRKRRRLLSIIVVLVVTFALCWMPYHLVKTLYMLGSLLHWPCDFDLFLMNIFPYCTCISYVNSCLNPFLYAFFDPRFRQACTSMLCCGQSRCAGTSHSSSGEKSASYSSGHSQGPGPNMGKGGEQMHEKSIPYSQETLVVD
In test [2] the target is C-C chemokine receptor type 6 (Homo sapiens) (UniProt P51684). Particulars: antagonist mode. The gist of the method: as §1
C-C chemokine receptor type 6 (Homo sapiens), sequence (P51684 whole entry, looked up): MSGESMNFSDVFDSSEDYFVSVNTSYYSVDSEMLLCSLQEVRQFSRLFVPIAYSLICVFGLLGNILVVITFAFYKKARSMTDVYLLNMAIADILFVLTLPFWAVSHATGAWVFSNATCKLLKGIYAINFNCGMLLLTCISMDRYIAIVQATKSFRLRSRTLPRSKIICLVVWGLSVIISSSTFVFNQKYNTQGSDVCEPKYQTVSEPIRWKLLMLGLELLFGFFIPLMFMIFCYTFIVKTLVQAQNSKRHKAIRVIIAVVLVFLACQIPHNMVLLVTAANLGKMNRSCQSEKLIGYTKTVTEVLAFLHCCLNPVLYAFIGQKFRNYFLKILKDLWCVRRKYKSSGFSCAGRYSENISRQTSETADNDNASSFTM
The target in test [3] is C-X-C chemokine receptor type 6 (Homo sapiens) (UniProt O00574). Particulars: antagonist mode. The procedure, abridged: as §1
C-X-C chemokine receptor type 6 (Homo sapiens), sequence (O00574 whole entry, looked up): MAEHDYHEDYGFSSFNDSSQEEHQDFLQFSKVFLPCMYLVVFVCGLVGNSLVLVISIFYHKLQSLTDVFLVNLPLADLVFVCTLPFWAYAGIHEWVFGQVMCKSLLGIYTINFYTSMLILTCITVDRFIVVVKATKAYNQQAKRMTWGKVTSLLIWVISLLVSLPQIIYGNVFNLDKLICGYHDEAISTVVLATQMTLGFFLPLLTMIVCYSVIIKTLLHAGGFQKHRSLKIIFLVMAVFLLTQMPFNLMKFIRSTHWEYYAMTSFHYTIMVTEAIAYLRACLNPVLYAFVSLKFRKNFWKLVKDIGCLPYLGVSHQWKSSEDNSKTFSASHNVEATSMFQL

As for `COc1cc(C(=O)NC2CC3CCCC(C2)N3CC(=O)Nc2ccccc2)cc(OC)c1OC` (configuration not stated), the IC50 is > 79 µM (inactive) in test [1] (mean of runs); > 79 µM in test [1] (run 1); > 79 µM in test [1] (run 2); > 79 µM (inactive) in test [2] (CCR6, mean of runs); > 79 µM in test [2] (CCR6, run 1); > 79 µM in test [2] (CCR6, run 2). The IC50 in test [3] (CXCR6, mean of runs) is 4.78 µM and 4.75 µM; in test [3] (CXCR6, run 1), 4.48 µM and 4.08 µM; in test [3] (CXCR6, run 2) it was 5.09 µM and 5.43 µM.

On to `COc1cc(OC)cc(C(=O)NC2CC3CCCC(C2)N3CC(=O)Nc2ccc(C)cc2)c1` (configuration not stated), for which the IC50 in test [1] (mean of runs) is > 79 µM (inactive); in test [1] (run 1) it was > 79 µM; in test [1] (run 2), > 79 µM; in test [2] (CCR6, mean of runs), > 79 µM (inactive); in test [2] (CCR6, run 1), > 79 µM; in test [2] (CCR6, run 2) it was > 79 µM. Moreover, the IC50 in test [3] (CXCR6, mean of runs) is > 79 µM (inactive); in test [3] (CXCR6, run 1), > 79 µM; in test [3] (CXCR6, run 2), > 79 µM.

As for `Cc1ccc(NC(=O)CN2C3CCCC2CC(NC(=O)c2ccc4c(c2)OCO4)C3)cc1` (configuration not stated), the concentration for half-maximal inhibition (IC50) is > 79 µM in test [1] (run 1); 28.6 µM in test [1] (run 2); > 79 µM (inactive) in test [2] (CCR6, mean of runs); > 79 µM in test [2] (CCR6, run 1); > 79 µM in test [2] (CCR6, run 2); > 79 µM (inactive) in test [3] (CXCR6, mean of runs). Moreover, the IC50 in test [3] (CXCR6, run 1) was > 79 µM; in test [3] (CXCR6, run 2) it was > 79 µM.

For `O=C(CN1C2CCCC1CC(NC(=O)c1ccc3c(c1)OCO3)C2)Nc1ccc(Cl)cc1` (configuration not stated), the IC50 in test [1] (run 1) is > 79 µM; in test [1] (run 2), 36.9 µM; in test [2] (CCR6, mean of runs) it was > 79 µM (inactive); in test [2] (CCR6, run 1), > 79 µM; in test [2] (CCR6, run 2) it was > 79 µM; in test [3] (CXCR6, mean of runs), > 79 µM (inactive). The IC50 in test [3] (CXCR6, run 1) is > 79 µM; in test [3] (CXCR6, run 2), > 79 µM.

Regarding `COc1ccccc1NC(=O)CN1C2CCCC1CC(NC(=O)c1cc(OC)c(OC)c(OC)c1)C2` (configuration not stated), the half-inhibitory concentration (IC50) in test [1] (run 1) was > 79 µM; in test [1] (run 2), 25.4 µM; in test [2] (CCR6, mean of runs) it was > 79 µM (inactive); in test [2] (CCR6, run 1), > 79 µM; in test [2] (CCR6, run 2) it was > 79 µM; in test [3] (CXCR6, mean of runs) it was 1.95 µM. Also, the IC50 in test [3] (CXCR6, run 1) amounted to 1.81 µM; in test [3] (CXCR6, run 2), 2.09 µM.

Turning to `COc1ccc(C(=O)NC2CC3CCCC(C2)N3CC(=O)Nc2ccc(C)cc2)cc1OC` (configuration not stated), the IC50 in test [1] (mean of runs) was > 79 µM (inactive); in test [1] (run 1), > 79 µM; in test [1] (run 2) it was > 79 µM; in test [2] (CCR6, mean of runs), > 79 µM (inactive); in test [2] (CCR6, run 1), > 79 µM; in test [2] (CCR6, run 2), > 79 µM. In addition, the IC50 in test [3] (CXCR6, mean of runs) is > 79 µM (inactive); in test [3] (CXCR6, run 1), > 79 µM; in test [3] (CXCR6, run 2) it was > 79 µM.

In the case of `COc1cc(C(=O)NC2CC3CCCC(C2)N3CC(=O)Nc2ccccc2Cl)cc(OC)c1OC` (configuration not stated), the IC50 in test [1] (run 1) is > 79 µM; in test [1] (run 2), 0.818 µM; in test [2] (CCR6, mean of runs), > 79 µM (inactive); in test [2] (CCR6, run 1), > 79 µM; in test [2] (CCR6, run 2), > 79 µM; in test [3] (CXCR6, mean of runs) it was 0.338 µM. The IC50 in test [3] (CXCR6, run 1) came to 0.191 µM; in test [3] (CXCR6, run 2), 0.484 µM.

`COc1cc(OC)cc(C(=O)NC2CC3CCCC(C2)N3CC(=O)Nc2ccc(Cl)cc2)c1` (configuration not stated): the IC50 in test [1] (mean of runs) was > 79 µM (inactive); in test [1] (run 1), > 79 µM; in test [1] (run 2) it was > 79 µM; in test [2] (CCR6, mean of runs), > 79 µM (inactive); in test [2] (CCR6, run 1), > 79 µM; in test [2] (CCR6, run 2), > 79 µM. In addition, the IC50 in test [3] (CXCR6, mean of runs) was > 79 µM (inactive); in test [3] (CXCR6, run 1), > 79 µM; in test [3] (CXCR6, run 2) it was > 79 µM.

For `COc1cc(OC)cc(C(=O)NC2CC3CCCC(C2)N3CC(=O)Nc2ccc(F)cc2)c1` (configuration not stated), the IC50 in test [1] (mean of runs) was > 79 µM (inactive); in test [1] (run 1) it was > 79 µM; in test [1] (run 2), > 79 µM; in test [2] (CCR6, mean of runs), > 79 µM (inactive); in test [2] (CCR6, run 1), > 79 µM; in test [2] (CCR6, run 2), > 79 µM. The IC50 is > 79 µM (inactive) in test [3] (CXCR6, mean of runs); > 79 µM in test [3] (CXCR6, run 1); > 79 µM in test [3] (CXCR6, run 2).

`COc1cc(C(=O)NC2CC3CCCC(C2)N3CC(=O)Nc2ccc(Cl)cc2)cc(OC)c1OC` (configuration not stated): the 50% inhibitory concentration (IC50) is > 79 µM in test [1] (run 1); 52.7 µM in test [1] (run 2); > 79 µM (inactive) in test [2] (CCR6, mean of runs); > 79 µM in test [2] (CCR6, run 1); > 79 µM in test [2] (CCR6, run 2); 1.46 µM in test [3] (CXCR6, mean of runs). Moreover, the half-inhibitory concentration (IC50) in test [3] (CXCR6, run 1) turned out to be 1.27 µM; in test [3] (CXCR6, run 2), 1.65 µM.

`COc1ccc(C(=O)NC2CC3CCCC(C2)N3CC(=O)Nc2ccc(C)cc2)cc1` (configuration not stated): the IC50 is > 79 µM (inactive) in test [1] (mean of runs); > 79 µM in test [1] (run 1); > 79 µM in test [1] (run 2); > 79 µM (inactive) in test [2] (CCR6, mean of runs); > 79 µM in test [2] (CCR6, run 1); > 79 µM in test [2] (CCR6, run 2). In addition, the IC50 in test [3] (CXCR6, mean of runs) is > 79 µM (inactive); in test [3] (CXCR6, run 1) it was > 79 µM; in test [3] (CXCR6, run 2), > 79 µM.

Take `COc1ccc(C(=O)NC2CC3CCCC(C2)N3CC(=O)Nc2ccc(F)cc2)cc1OC` (configuration not stated): the IC50 is > 79 µM (inactive) in test [1] (mean of runs); > 79 µM in test [1] (run 1); > 79 µM in test [1] (run 2); > 79 µM (inactive) in test [2] (CCR6, mean of runs); > 79 µM in test [2] (CCR6, run 1); > 79 µM in test [2] (CCR6, run 2). In addition, the IC50 in test [3] (CXCR6, mean of runs) was > 79 µM (inactive); in test [3] (CXCR6, run 1), > 79 µM; in test [3] (CXCR6, run 2), > 79 µM.

Consider `COc1cccc(C(=O)NC2CC3CCCC(C2)N3CC(=O)Nc2ccccc2)c1` (configuration not stated), for which the IC50 in test [1] (mean of runs) was > 79 µM (inactive); in test [1] (run 1) it was > 79 µM; in test [1] (run 2), > 79 µM; in test [2] (CCR6, mean of runs) it was > 79 µM (inactive); in test [2] (CCR6, run 1), > 79 µM; in test [2] (CCR6, run 2) it was > 79 µM. In addition, the IC50 in test [3] (CXCR6, mean of runs) was > 79 µM (inactive); in test [3] (CXCR6, run 1), > 79 µM; in test [3] (CXCR6, run 2), > 79 µM.
